WT yeast gro inh: growth inhibition of WT yeast, mitochondrial fusion screen. inhibition, % at 10 µM. mitochondrial fusion phenotypic screen, WT strain. AID 1362. 190,000 tested, 2.1% active; in the data active means inhibition above about 58%; tested in S. cerevisiae
PMI act hi M6P: increases human PMI activity with near-saturating mannose 6-phosphate | coupled PMI enzyme assay, resazurin fluorescence, 20 min; stronger effect = higher value; 1 = untreated enzyme, 0 = substrate-free blank | activation factor at 20 µM | 190,000 tested, 0.34% active | AID 1216;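 active means activation factor of 2 or more at 20 µM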
Target sequence (P34949 whole entry, looked up): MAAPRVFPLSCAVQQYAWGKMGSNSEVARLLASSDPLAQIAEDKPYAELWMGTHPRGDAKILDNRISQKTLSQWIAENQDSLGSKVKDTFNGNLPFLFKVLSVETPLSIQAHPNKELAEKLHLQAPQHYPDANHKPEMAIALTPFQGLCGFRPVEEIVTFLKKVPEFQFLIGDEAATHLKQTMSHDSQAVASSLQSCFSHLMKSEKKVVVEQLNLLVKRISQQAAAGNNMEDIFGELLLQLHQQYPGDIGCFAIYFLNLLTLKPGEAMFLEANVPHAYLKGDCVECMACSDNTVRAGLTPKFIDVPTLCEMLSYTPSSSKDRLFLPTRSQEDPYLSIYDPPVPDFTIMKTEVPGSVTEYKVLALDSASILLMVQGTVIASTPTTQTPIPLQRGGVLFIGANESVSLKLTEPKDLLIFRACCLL
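Test system: human phosphomannose isomerase with PGI, G6PDH, diaphorase coupling enzymes; Amount: PMI at 15 ng/mL final; Reagent: Mannose-6-phosphate 1.0 mM (near-saturating) plus 0.22 mM NADP+; Timing: 20 min, room temperature; Technique: resorufin fluorescence at Ex 544/Em 590 nm; Dosing: 20 µM single dose.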
Lmaj promast: reduces viability of Leishmania major promastigotes; 200,000 tested, 9% active; AID 1063; inhibition, % at 10 µM; resazurin fluorescence viability; in the data active means inhibition above about 50%;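 further: promastigotes grown with compound for 44 hours at 28 °C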
Diaphorase act: activates diaphorase or chemically reduces, flagging diaphorase assay artifacts; Diaphorase/resazurin coupled assay, resorufin fluorescence, 16 min; stronger effect = higher value; 1 = vehicle wells, 0 = NADH-free wells; activation factor at 20 µM; 190,000 tested, 0.005% active; AID 1229;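 active means diaphorase activity raised at least twofold by the compound at 20 µM; inactive means activation factor below 2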
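System – purified diaphorase enzyme from Clostridium kluyveri · Input – enzyme 0.07 U/mL final · Also added – final NADH 0.114 mM, resazurin 0.1 mM · Measured by – fluorescence of resorufin, 544 nm excitation, 590 nm emission · Timing – 16 min enzyme reaction, ambient temperature · Measure – resorufin increase flagging diaphorase activators or reducers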
PMI act: increases human mannose-6-phosphate isomerase activity. P34949. purified human PMI, coupled resazurin fluorescence, 20 min; stronger effect = higher value; 1 = vehicle control, 0 substrate-free wells. activation factor at 20 µM. 190,000 tested, 0.005% active. AID 1214;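 active means activation factor of 2 or more at 20 µM, relative to plate controls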
The depositor's hits bear a star; . = no result given. Compounds with a hit are over-represented: about 10% of the library has one in this group of screens.

SMILES | WT yeast gro inh | PMI act hi M6P | Lmaj promast | Diaphorase act | PMI act
COc1ccccc1CN1C[C@@H]2C[C@@H](c3[nH]c4c(C)cccc4c3C)N3CCC[C@@]23C1=O | 29 | 0.9 | 53* | 0.9 | 1
Cc1c(N/N=C(\C#N)C(=O)c2ccccc2)c(=O)n(-c2ccccc2)n1C | 7 | 2.1* | 11 | 1.1 | 1.6
COCCCn1cnc2c(c1=O)c1nc3ccccc3nc1n2CCc1ccccc1 | 16 | 0.9 | 33 | 0.8 | 0.9
O=C(Nc1ccc(S(=O)(=O)N2CCCC2)cc1)c1cnccn1 | -11 | 1 | -1 | 1 | 1
O=C(NC1CCCCC1)C(c1cccnc1)N(C(=O)CCl)c1ccc(F)cc1 (centres undefined) | 1 | 1.1 | 78* | 1 | 1
O=C(c1ccc(Cl)c(S(=O)(=O)N2CCCCCC2)c1)N1CCN(c2ccccc2O)CC1 | -2 | 0.7 | 30 | 0.7 | 0.8
COc1ccc(-c2nc(CCNC(=O)c3cccs3)cs2)cc1 | 29 | 0.9 | 6 | 0.9 | 0.8
O=C(NNC(=O)C1CCCCC1)c1ccc(Br)cc1 | -15 | 0.9 | -6 | 0.9 | 0.9
O=C(CCN1CCN(c2ccccc2)CC1)N/N=C/c1ccc([N+](=O)[O-])o1 | 8 | 0.7 | 98* | 0.8 | 0.9
Cc1ccccc1Cn1nc(C)c(NC(=O)c2cc3nc(-c4ccco4)cc(C(F)(F)F)n3n2)c1C | 11 | 1 | 33 | 0.8 | 1
Cc1ccc(/C=C/C(=O)NC2CCCCCCC2)o1 | -6 | 1.2 | 5 | 0.8 | 1.1
COc1cc(/C=C/C(=O)Nc2ccc(C(C)=O)cc2)cc(OC)c1OC | -8 | 1 | 69* | 1.1 | 1
Cc1[nH]c2ccccc2c1C(=O)COC(=O)c1c(-c2c(F)cccc2Cl)noc1C | 85* | 0.9 | 50 | 0.8 | 0.8
OC(CSc1c(Cl)cccc1Cl)CN1CCN(c2ccc(F)cc2)CC1 (centres undefined) | 58 | 0.8 | 63* | 0.7 | 0.8
Cc1nc(NC(=O)c2ccc(Cl)cc2)sc1-c1csc(Nc2cccc(F)c2)n1 | 23 | 0.9 | 10 | 0.8 | 0.8
Nc1nc2ccccc2n1/N=C/c1cccnc1 | -6 | . | 21 | . | .
C=CCNCCCCOc1ccc(OCc2ccccc2)cc1 | 16 | 1 | 99* | 1 | 1
COc1ccc(C2c3c4c(n(C)c3CCN2C)CCN(C)C4c2ccc(OC)cc2)cc1 (centres undefined) | 0 | 1 | 3 | 0.9 | 1
CCC(=O)NNC(=O)CCC(=O)Nc1cccc(Cl)c1C | -1 | 1 | 1 | 0.9 | 1
Cc1ccc(C)c(S(=O)(=O)N2CCN(CC(=O)N3CCc4ccccc4C3)CC2)c1 | 8 | 1.1 | 24 | 0.8 | 1
CC(C)C(NC(=O)OCc1ccccc1)C(=O)NC1CCCCC1 (centres undefined) | 8 | 0.9 | 20 | 0.9 | 0.9
COc1ccc(NC(=S)NCCC(c2ccccc2)c2ccccc2)c(OC)c1 | 65* | 0.9 | 5 | 0.9 | 0.9
COc1ccc(C2C3=C(CC(C)(C)CC3=O)Oc3ncn(Cc4ccccc4)c(=N)c32)cc1 (centres undefined) | 97* | 1 | 63* | 1 | 1.1
O=C(Nc1ccc(S(=O)(=O)Nc2ccc(F)cc2)cc1)c1ccc(CN2CCOCC2)cc1 | -25 | 0.8 | 98* | 0.7 | 0.7
O=C(NCC(c1cccnc1)N1CCN(c2ccc(F)cc2)CC1)C1CCCCC1 (centres undefined) | 17 | 1 | 74* | 0.9 | 0.9
Nc1nc(-c2cccnc2)nc2sc3c(c12)CCCC3 | 5 | 1 | 7 | 0.7 | 0.9
O=C(CSc1ncnc2c1cnn2-c1ccc(F)cc1)NCc1ccc2c(c1)OCO2 | -4 | 1 | 63* | 1.2 | 1.1
CCCCCCn1c(-c2cccs2)n[nH]c1=S | 65 | 1 | -8 | 0.8 | 0.9
O=C(Nc1ccccc1O)c1csc2c1CCCC2 | 13 | 0.9 | 14 | 0.8 | 0.9
O=C(/C=C/c1ccc(Cl)cc1Cl)Nc1ccncc1 | 40 | 0.9 | 95* | 0.9 | 0.8

Compound activity (PubChem)
